In ChEMBL document CHEMBL3124843, “Synthesis, cytostatic, antimicrobial, and anti-HCV activity of 6-substituted 7-(het)aryl-7-deazapurine ribonucleosides” (J Med Chem, 2014):
pEC50, pIC50: −log10 of the molar value. Active and inactive are the calls of the source. No rule for the calls is given here.

Columns and labels:
HCT-116 [1] = assay: Cytostatic activity against p53-deficient human HCT116 cells after 72 hrs by MTT assay; format: functional, cell-based; details: HCT-116, 72 h
How it was run: (§1)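 IC50 is the concentration that cuts cell growth by 50%, read by quantitative metabolic MTT staining after a 3-day treatment. The resistant sublines were made by raising the concentration of the cytotoxic drug step by step. CEM-DNR-bulk (daunorubicin-selected) stably overexpresses mrp-1. K562-TAX (paclitaxel-selected) expresses only mdr-1. HCT116p53−/− carries null p53 alleles. BJ and MRC-5 are nonmalignant fibroblasts.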

Escherichia coli [2] = assay: Antibacterial activity against Escherichia coli CCM 3954 after 24 hrs; format: functional, organism-based
[3] = Cytotoxicity against human HuH7 cells infected with Hepatitis C virus subtype 2a; format: cell-based, Huh-7
HL-60 = assay: Antiproliferative activity against human HL60 cells after 72 hrs by XTT assay; format: functional, cell-based; details: HL-60, 72 h
How it was run: (§2)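 Antiproliferative test on HL-60 promyelocytic leukemia and HeLa S3 cervical carcinoma cells growing in liquid suspension.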

Candida parapsilosis = assay: Antifungal activity against Candida parapsilosis after 48 hrs; format: functional, organism-based
Hepatitis C virus [4] = assay: Antiviral activity against Hepatitis C virus subtype 2a infected in human HuH7 cells; format: functional, organism-based, Hepacivirus hominis; details: genotype 2a, Huh-7
CCRF-CEM = assay: Cytostatic activity against human CCRF-CEM cells after 72 hrs by MTT assay; format: functional, cell-based; how it was run: as §1
Pseudomonas aeruginosa [5] = assay: Antibacterial activity against multi-resistant Pseudomonas aeruginosa A/16575 after 24 hrs; format: functional, organism-based
[6] = system: Staphylococcus haemolyticus; assay: Antibacterial activity against methicillin-resistant Staphylococcus haemolyticus A/16568 after 24 hrs; format: functional, organism-based
Staphylococcus aureus [7] = assay: Antibacterial activity against methicillin-resistant Staphylococcus aureus MRSA 4591 after 24 hrs; format: functional, organism-based
Candida albicans = assay: Antifungal activity against Candida albicans after 48 hrs; format: functional, organism-based
Pichia kudriavzevii = assay: Antifungal activity against Candida crusei after 48 hrs; format: functional, organism-based
Escherichia coli [8] = assay: Antibacterial activity against multi-resistant Escherichia coli C/16702 after 24 hrs; format: functional, organism-based
K562 [9] = assay: Cytostatic activity against paclitaxel-resistant human K562 cells after 72 hrs by MTT assay; format: functional, cell-based; details: K562, 72 h; how it was run: as §1
MRC5 = assay: Cytostatic activity against human MRC5 cells after 72 hrs by MTT assay; format: ADME, cell-based; details: MRC5, 72 h; how it was run: as §1
Hepatitis C virus [10] = assay: Antiviral activity against Hepatitis C virus subtype 1b infected in human HuH7 cells; format: functional, organism-based, Hepacivirus hominis; details: genotype 1b, Huh-7
Candida tropicalis = assay: Antifungal activity against Candida tropicalis after 48 hrs; format: functional, organism-based
Staphylococcus aureus [11] = assay: Antibacterial activity against Staphylococcus aureus CCM 3953 after 24 hrs; format: functional, organism-based
K562 [12] = assay: Cytostatic activity against human K562 cells after 72 hrs by MTT assay; format: functional, cell-based; details: K562, 72 h; how it was run: as §1
A549 = assay: Cytostatic activity against human A549 cells after 72 hrs by MTT assay; format: functional, cell-based; details: A549, 72 h; how it was run: as §1
Pseudomonas aeruginosa [13] = assay: Antibacterial activity against Pseudomonas aeruginosa CCM 3955 after 24 hrs; format: functional, organism-based
HCT-116 [14] = assay: Cytostatic activity against human HCT116 cells after 72 hrs by MTT assay; format: functional, cell-based; details: HCT-116, 72 h; how it was run: as §1
Enterococcus faecalis = assay: Antibacterial activity against Enterococcus faecalis CCM 4224 after 24 hrs; format: functional, organism-based
BJ = assay: Cytostatic activity against human BJ cells after 72 hrs by MTT assay; format: ADME, cell-based; how it was run: as §1
[15] = Cytostatic activity against human CEM-DNR-bulk cells after 72 hrs by MTT assay; format: functional, cell-based; how it was run: as §1
[16] = Cytotoxicity against human HuH7 cells infected with Hepatitis C virus subtype 1b; format: cell-based, Huh-7
[17] = Antiproliferative activity against human HeLaS3 cells after 72 hrs by XTT assay; format: functional, cell-based; details: HeLa S3, 72 h; how it was run: as §2
HepG2 = assay: Antiproliferative activity against human HepG2 cells after 72 hrs by XTT assay; format: functional, cell-based; details: HepG2, 72 h

SMILES	pIC50 (HCT-116 [1])	Activity (Escherichia coli [2])	CC50 [3]	pIC50 (HL-60)	Activity (Candida parapsilosis)	pEC50 (Hepatitis C virus [4])	pIC50 (CCRF-CEM)	Activity (Pseudomonas aeruginosa [5])	Activity [6]	Activity (Staphylococcus aureus [7])	Activity (Candida albicans)	Activity (Pichia kudriavzevii)	Activity (Escherichia coli [8])	pIC50 (K562 [9])	pIC50 (MRC5)	pEC50 (Hepatitis C virus [10])	Activity (Candida tropicalis)	Activity (Staphylococcus aureus [11])	pIC50 (K562 [12])	pIC50 (A549)	further results
CSc1ncnc2c1c(I)cn2[C@@H]1O[C@H](CO)[C@@H](O)[C@H]1O	< 4.70	inactive	> 44 µM	7.30	inactive	< 4.36	< 4.70	inactive	inactive	inactive	inactive	inactive	inactive	5.11	< 4.00	4.72	inactive	inactive	4.98	< 4.70	Activity (Pseudomonas aeruginosa [13]): inactive; pIC50 (HCT-116 [14]): < 4.70; Activity (Enterococcus faecalis): inactive; pIC50 (BJ): 4.06; pIC50 [15]: < 4.70; CC50 [16]: > 44 µM; pIC50 [17]: 6.60; pIC50 (HepG2): < 4.70
Nc1nc2c(c(-c3cc4ccccc4o3)cn2[C@@H]2O[C@H](CO)[C@@H](O)[C@H]2O)c(=O)[nH]1	< 4.00	inactive	> 44 µM	< 4.70	inactive	< 4.36	< 4.70	inactive	inactive	inactive	inactive	inactive	inactive	< 4.70	< 4.00	< 4.36	inactive	inactive	< 4.70	< 4.00	Activity (Pseudomonas aeruginosa [13]): inactive; pIC50 (HCT-116 [14]): < 4.00; Activity (Enterococcus faecalis): inactive; pIC50 (BJ): < 4.00; pIC50 [15]: < 4.70; CC50 [16]: > 44 µM; pIC50 [17]: < 4.70; pIC50 (HepG2): < 4.70
CSc1ncnc2c1ccn2[C@@H]1O[C@H](CO)[C@@H](O)[C@H]1O	< 4.70	inactive	> 44 µM	5.14	inactive	< 4.36	< 4.70	inactive	inactive	inactive	inactive	inactive	inactive	7.00	< 4.00	4.52	inactive	inactive	< 4.70	< 4.70	Activity (Pseudomonas aeruginosa [13]): inactive; pIC50 (HCT-116 [14]): < 4.70; Activity (Enterococcus faecalis): inactive; pIC50 (BJ): < 4.00; pIC50 [15]: 5.44; CC50 [16]: > 44 µM; pIC50 [17]: 4.92; pIC50 (HepG2): < 4.70
Cc1ncnc2c1c(-c1ccco1)cn2[C@@H]1O[C@H](CO)[C@@H](O)[C@H]1O	7.40	inactive	43.6 µM	6.68	inactive	6.82	7.40	inactive	inactive	inactive	inactive	inactive	inactive	6.96	6.21	7.15	inactive	inactive	7.40	6.96	Activity (Pseudomonas aeruginosa [13]): inactive; pIC50 (HCT-116 [14]): 7.40; Activity (Enterococcus faecalis): inactive; pIC50 (BJ): 7.15; pIC50 [15]: 7.15; CC50 [16]: 6.62 µM; pIC50 [17]: 5.88; pIC50 (HepG2): 6.52
C#Cc1cn([C@@H]2O[C@H](CO)[C@@H](O)[C@H]2O)c2ncnc(C)c12	< 4.70	inactive	> 44 µM	5.95	inactive	4.67	5.25	inactive	inactive	inactive	inactive	inactive	inactive	6.96	5.84	6.64	inactive	inactive	5.16	4.72	Activity (Pseudomonas aeruginosa [13]): inactive; pIC50 (HCT-116 [14]): < 4.70; Activity (Enterococcus faecalis): inactive; pIC50 (BJ): 7.30; pIC50 [15]: 6.80; CC50 [16]: > 44 µM; pIC50 [17]: 4.83; pIC50 (HepG2): 6.54
CNc1ncnc2c1c(-c1cccs1)cn2[C@@H]1O[C@H](CO)[C@@H](O)[C@H]1O	< 4.70	inactive	> 44 µM	< 4.70	inactive	< 4.36	< 4.70	inactive	inactive	inactive	inactive	inactive	inactive	< 4.70	< 4.00	< 4.36	inactive	inactive	< 4.70	< 4.70	Activity (Pseudomonas aeruginosa [13]): inactive; pIC50 (HCT-116 [14]): < 4.70; Activity (Enterococcus faecalis): inactive; pIC50 (BJ): < 4.00; pIC50 [15]: < 4.70; CC50 [16]: > 44 µM; pIC50 [17]: < 4.70; pIC50 (HepG2): < 4.70
Cc1nc(N)c2c(-c3ccco3)cn([C@@H]3O[C@H](CO)[C@@H](O)[C@H]3O)c2n1	< 4.70	inactive	> 44 µM	< 4.70	inactive	< 4.36	< 4.00	inactive	inactive	inactive	inactive	inactive	inactive	< 4.70	< 4.00	< 4.36	inactive	inactive	< 4.70	< 4.70	Activity (Pseudomonas aeruginosa [13]): inactive; pIC50 (HCT-116 [14]): < 4.70; Activity (Enterococcus faecalis): inactive; pIC50 (BJ): < 4.00; pIC50 [15]: < 4.70; CC50 [16]: > 44 µM; pIC50 [17]: < 4.70; pIC50 (HepG2): < 4.70
C#Cc1cn([C@@H]2O[C@H](CO)[C@@H](O)[C@H]2O)c2ncnc(NC)c12	< 4.70	inactive	> 44 µM	5.04	inactive	< 4.36	< 4.70	inactive	inactive	inactive	inactive	inactive	inactive	5.86	< 4.00	6.46	inactive	inactive	< 4.70	< 4.70	Activity (Pseudomonas aeruginosa [13]): inactive; pIC50 (HCT-116 [14]): < 4.70; Activity (Enterococcus faecalis): inactive; pIC50 (BJ): 4.07; pIC50 [15]: 4.73; CC50 [16]: > 44 µM; pIC50 [17]: < 4.70; pIC50 (HepG2): < 4.82
O=c1[nH]cnc2c1c(-c1cc3ccccc3o1)cn2[C@@H]1O[C@H](CO)[C@@H](O)[C@H]1O	< 4.70	inactive	> 44 µM	< 4.70	inactive	4.76	< 4.70	inactive	inactive	inactive	inactive	inactive	inactive	< 4.70	< 4.00	5.14	inactive	inactive	< 4.70	< 4.70	Activity (Pseudomonas aeruginosa [13]): inactive; pIC50 (HCT-116 [14]): < 4.70; Activity (Enterococcus faecalis): inactive; pIC50 (BJ): 4.20; pIC50 [15]: < 4.70; CC50 [16]: > 44 µM; pIC50 [17]: < 4.70; pIC50 (HepG2): < 4.70
